From ChEMBL document CHEMBL1240362, “Intrapulmonary pharmacokinetics of S-013420, a novel bicyclolide antibacterial, in healthy Japanese subjects” (Antimicrob Agents Chemother, 2010)
In brackets after ≈: the same amount, converted by molar mass.

What was measured:
[1] = Cmax in epithelial lining fluid of healthy human at 400 mg, po administered as single dose
[2] = Ratio of drug level in alveolar macrophages to plasma in healthy human at 400 mg, po administered as single dose after 4 hrs
Homo sapiens [3] = experiment: Toxicity in healthy human assessed as lymphocytes count in bronchoalveolar fluid at […], po administered as single dose after 24 hrs; type: organism-based, Lung; set-up: route oral; settings: in vivo
Summary of the method: (§1)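 Healthy Japanese male never-smokers, aged 20 to 45 years with normal BMI, got one open-label oral 400 mg suspension dose. Four subjects per time group had one fiber-optic bronchoscopic BAL at the assigned post-dose time. The first aliquot was discarded and the last three were pooled. BAL fluid was held on ice and spun at 400 × g for 5 min at 4°C. Pellet cells were counted by hemocytometer, with a differential count on a stained cytocentrifuge preparation.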

[4] = Drug level in alveolar macrophages of healthy human at […], po administered as single dose after 8 hrs; type: ADME, organism-based, Macrophage; set-up: route oral; settings: read-out: Drug uptake
Summary of the method: (§2)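 One oral 400 mg suspension dose; four volunteers lavaged at each time (2-24 h). Cell pellet from the pooled 2nd-4th aspirates was counted (hemocytometer, stained cytospin differential). Drug in cell suspension measured by HPLC, divided by AM volume assuming 2.42 μl/10^6 cells. Cmax and Tmax are model-independent, based on mean concentrations at each time.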

[5] = Tmax in plasma of healthy human at 400 mg, po administered as single dose
[6] = Drug level in alveolar macrophages of healthy human at […], po administered as single dose after 4 hrs; type: ADME, organism-based, Macrophage; set-up: route oral; settings: read-out: Drug uptake
Summary of the method: as §2

Homo sapiens [7] = experiment: Toxicity in healthy human assessed as alveolar macrophage count in bronchoalveolar fluid at 400 mg, po administered as single dose after 2 hrs; settings: in vivo
[8] = Ratio of AUC (0 to 24 hrs) in […] healthy epithelial lining fluid to MIC90 for Moraxella catarrhalis; type: functional
Homo sapiens [9] = experiment: Toxicity in healthy human assessed as neutrophil count in bronchoalveolar fluid at […], po administered as single dose after 8 hrs; type: organism-based, Lung; set-up: route oral; settings: in vivo
Summary of the method: as §1

Homo sapiens [10] = experiment: Toxicity in healthy human assessed as alveolar macrophage count in bronchoalveolar fluid at 400 mg, po administered as single dose after 4 hrs; settings: in vivo
Staphylococcus aureus = experiment: Antimicrobial activity against erythromycin-susceptible Staphylococcus aureus; type: functional
Homo sapiens [11] = experiment: Toxicity in healthy human assessed as eosinophil count in bronchoalveolar fluid at […], po administered as single dose after 2 hrs; type: organism-based, Lung; set-up: route oral; settings: in vivo
Summary of the method: as §1

Haemophilus influenzae = experiment: Antimicrobial activity against Haemophilus influenzae; type: functional
[12] = Ratio of AUC (0 to 24 hrs) in plasma of healthy human to MIC90 for erythromycin-susceptible Staphylococcus aureus; type: functional
[13] = AUC (0 to 24 hrs) in epithelial lining fluid of healthy human at 400 mg, po administered as single dose by linear trapezoidal method
Homo sapiens [14] = experiment: Toxicity in healthy human assessed as other cellular fractions in bronchoalveolar fluid at […], po administered as single dose after 6 hrs; type: organism-based, Lung; set-up: route oral; settings: in vivo
Summary of the method: as §1

[15] = Plasma concentration in healthy human at […], po after 2 hrs; type: ADME, organism-based; set-up: route oral
Summary of the method: (§3)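 Healthy nonsmoking Japanese men, 20-45 y, given one oral 400 mg suspension dose. Blood drawn at 0-72 h, spun at 1,600 × g for 10 min at 4°C, plasma kept at −20°C. Drug measured by validated LC/MS/MS, linear 0.005-5 μg/ml. Values are mean ± SD, n = 28. Cmax, Tmax and t1/2,z are model-independent; AUC0-24 by trapezoidal method.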

[16] = Terminal-phase half-life in plasma of healthy human at 400 mg, po administered as single dose; settings: read-out: beta t1/2 (converted)
Homo sapiens [17] = experiment: Toxicity in healthy human assessed as alveolar macrophage count in bronchoalveolar fluid at 400 mg, po administered as single dose after 10 hrs; settings: in vivo
[18] = Cmax in plasma of healthy human at 400 mg, po administered as single dose
[19] = Ratio of drug level in epithelial lining fluid to plasma in healthy human at […] administered as single dose after 2 hrs; type: ADME, organism-based; set-up: route oral; settings: po
Summary of the method: (§4)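 For each subject, ELF or AM drug level after the single oral 400 mg dose is divided by the plasma level sampled at the BAL time (2-24 h). Ratios are summarized per four-subject group.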

[20] = Drug level in epithelial lining fluid of healthy human at […] administered as single dose after 2 hrs; type: ADME, organism-based; set-up: route oral; settings: po, read-out: Drug uptake
Summary of the method: (§5)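 Four healthy male volunteers per BAL time (2-24 h) after one oral 400 mg suspension dose. Single bronchoscopic lavage; first aliquot discarded, next three pooled. Supernatant separated at 400 × g, 5 min, 4°C, and drug assayed by LC/MS/MS. ELF level = CBAL × urea plasma/urea BAL, with urea corrected for blood contamination via RBC ratio. PK parameters are model-independent, based on the mean concentration at each time.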

[21] = Ratio of drug level in alveolar macrophages to plasma in healthy human at 400 mg, po administered as single dose after 12 hrs
[22] = Drug level in epithelial lining fluid of healthy human at […], po administered as single dose after 8 hrs; type: ADME, organism-based; set-up: route oral; settings: read-out: Drug uptake
Summary of the method: as §5

Homo sapiens [23] = experiment: Toxicity in healthy human assessed as lymphocytes count in bronchoalveolar fluid at […], po administered as single dose after 2 hrs; type: organism-based, Lung; set-up: route oral; settings: in vivo
Summary of the method: as §1

[24] = Ratio of drug level in alveolar macrophages to plasma in healthy human at 400 mg, po administered as single dose after 10 hrs
[25] = Ratio of drug level in epithelial lining fluid to plasma in healthy human at 400 mg, po administered as single dose after 24 hrs
[26] = AUC (0 to 24 hrs) in plasma of healthy human at 400 mg, po administered as single dose by linear trapezoidal method
[27] = Ratio of drug level in epithelial lining fluid to plasma in healthy human at 400 mg, po administered as single dose after 12 hrs
[28] = Plasma concentration in healthy human at […], po after 4 hrs; type: ADME, organism-based; set-up: route oral
Summary of the method: as §3

Homo sapiens [29] = experiment: Toxicity in healthy human assessed as eosinophil count in bronchoalveolar fluid at 400 mg, po administered as single dose after 24 hrs; settings: in vivo
[30] = Drug level in epithelial lining fluid of healthy human at […], po administered as single dose after 10 hrs; type: ADME, organism-based; set-up: route oral; settings: read-out: Drug uptake
Summary of the method: as §5

[31] = Ratio of drug level in epithelial lining fluid to plasma in healthy human at […], po administered as single dose after 4 hrs; type: ADME, organism-based; set-up: route oral
Summary of the method: as §4

Homo sapiens [32] = experiment: Toxicity in healthy human assessed as lymphocytes count in bronchoalveolar fluid at […], po administered as single dose after 10 hrs; type: organism-based, Lung; set-up: route oral; settings: in vivo
Summary of the method: as §1

## CC[C@H]1OC(=O)[C@H](C)C(=O)[C@H](C)[C@@H](O[C@@H]2O[C@H](C)C[C@H](N(C)C)[C@H]2O)[C@@]2(C)C[C@@H](C)/C(=N\C(C)=O)[C@H](C)[C@@H](OC/C(=N\OCc3ccc(-n4cccn4)nc3)CO2)[C@]1(C)O [MODITHROMYCIN]
[1]
  Cmax: 16800 ng/mL
[2]
  Kp at 4 h: 201
Homo sapiens [3]
  Activity: 10.8%
[4]
  concentration at 8 h: 125000 ng/mL
[5]
  Tmax: 2.27 h
[6]
  concentration at 4 h: 116000 ng/mL
Homo sapiens [7]
  Activity: 84.8%
[8]
  RatioAUC/MIC: 424.8
Homo sapiens [9]
  Activity: 0.1%
Homo sapiens [10]
  Activity: 87.1%
Staphylococcus aureus
  MIC90: 0.25 µg/mL (≈ 0.297 µM)
Homo sapiens [11]
  Activity: 0%
Haemophilus influenzae
  MIC90: 8 µg/mL (≈ 9.51 µM)
[12]
  RatioAUC/MIC: 41.8
[13]
  AUC(0-t) at 24 h: 212 µg·h/mL
Homo sapiens [14]
  Activity: 0.1%
[15]
  concentration at 2 h: 646 ng/mL
[16]
  half-life: 17.5 h
Homo sapiens [17]
  Activity: 85.8%
[18]
  Cmax: 687 ng/mL
[19]
  Kp at 2 h: 26.3
[20]
  concentration at 2 h: 16700 ng/mL
[21]
  Kp at 12 h: 406
[22]
  concentration at 8 h: 11400 ng/mL
Homo sapiens [23]
  Activity: 15.3%
[24]
  Kp at 10 h: 260
[25]
  Kp at 24 h: 21.3
[26]
  AUC(0-t) at 24 h: 10.5 µg·h/mL
[27]
  Kp at 12 h: 13.8
[28]
  concentration at 4 h: 575 ng/mL
Homo sapiens [29]
  Activity: 0%
[30]
  concentration at 10 h: 10000 ng/mL
[31]
  Kp at 4 h: 24.8
Homo sapiens [32]
  Activity: 13.6%
